Source: publication PMC6935887 (Journal of Medicinal Chemistry, 2019)
“And” between values parts separate entries of the source, which are not always exact repeats. Equal entries are not always repeated.

What was measured:
[1] = molecular target: T1, hCCR2 (Homo sapiens, UniProt P41597); experiment: [3H]-CCR2-RA-[R] displacement binding assay on U2OS-CCR2b membranes; details: displacement of ∼6 nM [3H]-CCR2-RA-[R] from U2OS cells stably expressing CCR2, 25 °C
T1 sequence (P41597 1-360 isoform P41597-2): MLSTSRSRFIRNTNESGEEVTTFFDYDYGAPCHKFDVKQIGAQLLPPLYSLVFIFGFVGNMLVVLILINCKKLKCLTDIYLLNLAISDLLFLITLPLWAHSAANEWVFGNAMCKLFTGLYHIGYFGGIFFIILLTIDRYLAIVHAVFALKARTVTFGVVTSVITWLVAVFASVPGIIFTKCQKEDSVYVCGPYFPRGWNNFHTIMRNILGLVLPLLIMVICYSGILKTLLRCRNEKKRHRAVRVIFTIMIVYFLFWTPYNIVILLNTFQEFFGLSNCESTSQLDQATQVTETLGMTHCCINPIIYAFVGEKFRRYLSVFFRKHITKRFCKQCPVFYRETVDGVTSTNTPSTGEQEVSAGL
In short: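 U2OS-CCR2b membranes (15–20 μg protein) were incubated with ~6 nM [3H]-CCR2-RA-[R] and at least 6 competitor concentrations. Buffer: 50 mM Tris-HCl, 5 mM MgCl2, 0.1% CHAPS, pH 7.4. Incubation 2 h at 25 °C. Rapid GF/B filtration, ten washes with ice-cold buffer (0.05% CHAPS), scintillation counting. Mean ± SEM of ≥3 experiments in duplicate.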

[2] = molecular target: T1, hCCR2; experiment: Tango β-arrestin recruitment assay in U2OS-CCR2 cells; format: cell-based; details: inhibition of CCL2-induced β-arrestin recruitment in U2OS-CCR2
In short: (§1)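 Tango bla U2OS cells (human CCR2b or CCR5) were trypsinized and seeded at 10 000 cells/well in FreeStyle medium. Agonist mode: CCL2 or CCL3 for 16 h, 37 °C, 5% CO2. Antagonist mode: 30 min room-temperature preincubation with increasing compound (≤0.5% DMSO final), then 16 h with EC80 CCL2 (5 nM, CCR2) or CCL3 (14 nM, CCR5). LiveBLAzer-FRET B/G substrate 2 h; excitation 400 nm, 460/535 nm emission ratio.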

[3] = molecular target: hCCR5 (Homo sapiens, UniProt P51681); experiment: Tango β-arrestin recruitment assay in U2OS-CCR5 cells; format: cell-based; details: inhibition of CCL3-induced β-arrestin recruitment in U2OS-CCR5
In short: as §1

[4] = tested on: CCR2; details: read-out: IC50 in CCR2 calcium flux assay; previously reported activity; cited from earlier work

hCCR5, sequence (P51681 whole entry): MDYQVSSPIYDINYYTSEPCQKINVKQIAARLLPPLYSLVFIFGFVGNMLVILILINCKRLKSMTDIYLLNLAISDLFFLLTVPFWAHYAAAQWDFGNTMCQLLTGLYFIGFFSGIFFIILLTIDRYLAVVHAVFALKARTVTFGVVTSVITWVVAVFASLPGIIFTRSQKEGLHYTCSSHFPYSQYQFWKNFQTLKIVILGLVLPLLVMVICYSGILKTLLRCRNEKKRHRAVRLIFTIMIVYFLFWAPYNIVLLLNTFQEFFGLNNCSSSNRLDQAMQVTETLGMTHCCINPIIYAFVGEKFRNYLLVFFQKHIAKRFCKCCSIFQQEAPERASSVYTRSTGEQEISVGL

pKi ± SEM [1]: 8.90 ± 0.04 | Hill slope (nH) [2]: −2.7 | Hill slope (nH) [3]: −2.2 ± 0.3
SMILES: Nc1nc2[nH]c(C3CC3)c(Cc3cccc(Cl)c3)c(=O)n2n1 [Compound 8, 2-Amino-6-(3-chlorobenzyl)-5-cyclopropyl[1,2,4]triazolo[1,5-a]pyrimidin-7(4H)-one]
IC50 [4]: 16 nM and ~20 nM
